According to ChEMBL document CHEMBL5576155, “Expanding the chemical space of ester of quinoxaline-7-carboxylate 1,4-di-N-oxide derivatives as potential antitubercular agents” (RSC Med Chem, 2024):

Legend:
[1] = system: Mycobacterium tuberculosis; experiment: Antitubercular activity against Mycobacterium tuberculosis H37Rv assessed as reduction in microbial growth incubated for 10 days under anaerobic condition followed by 28 hrs incubation with aerobic condition further incubated 7 days at 5 % CO2 condition by low-oxygen recovery assay; format: functional; conditions: time 436 hrs
[2] = system: Mycobacterium tuberculosis; experiment: Antitubercular activity against Mycobacterium tuberculosis H37Rv assessed as reduction in microbial growth by MABA; format: functional
Procedure, shortened: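 M. tuberculosis H37Rv tested in vitro by modified Alamar blue microplate assay (MABA), with rifampicin and isoniazid as reference drugs. MIC was the lowest drug concentration giving 90% inhibition. Triplicate independent experiments.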

[3] = Selectivity index, ratio of CC50 for cytotoxicity against mouse J774.2 cell to MIC for antibacterial activity against Mycobacterium tuberculosis H37Rv; format: toxicity; conditions: J774.2 cells, read-out: Selectivity Index
Procedure, shortened: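 CC50 was measured in murine macrophage J774.2 cells grown in RPMI 1640 with 10% FBS, 1% MEM-NEAA and antibiotic–antifungal mix at 37 °C, 5% CO2. 1 × 10^5 cells per well received serial dilutions in triplicate, with 0.1% DMSO as negative control. Viability was read by MTT. SI is CC50 over the MABA MIC against H37Rv.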

[4] = Cytotoxicity against mouse J774.2 cells assessed as reduction in cell viability by MTT assay; format: toxicity, cell-based
Procedure, shortened: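 Murine macrophage J774.2 grown in RPMI 1640 with 10% FBS, 1% MEM-NEAA and 100 U mL−1 antibiotic–antifungal, at 37 °C, 5% CO2, humidified. Cells washed and plated at 1 × 10^5 per well. Serial-dilution dose–response run in triplicate, with 0.1% DMSO as negative control. Viability read by MTT colorimetric assay. CC50 derived from the dose–response.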

`CC(C)COC(=O)c1ccc2c(c1)[n+]([O-])c(C(=O)c1ccccc1)c(C(F)(F)F)[n+]2[O-]` gave an MIC [1] of 0.92 µM and an MIC [2] of 0.53 µM.
Molecule `COC(=O)c1c(C)[n+]([O-])c2ccc(C(=O)OCC(C)C)cc2[n+]1[O-]` has an MIC [1] of 2.01 µM and an MIC [2] of 0.84 µM.
In the case of `CC(C)COC(=O)c1ccc2c(c1)[n+]([O-])c(C(=O)Nc1ccccc1)c(-c1ccccc1)[n+]2[O-]`, the MIC [1] was 1.49 µM, the selectivity ratio [3] was 10.2 and the MIC [2] was 0.57 µM. It also gave a CC50 [4] of over 200 µM.
`CCCCOC(=O)c1ccc2c(c1)[n+]([O-])c(C(=O)OCC)c(C)[n+]2[O-]` gave an MIC [1] of 6.24 µM, a selectivity ratio [3] of 10.2 and an MIC [2] of 1.38 µM. For the same molecule, the CC50 [4] was over 200 µM.
For `NNC(=O)c1ccncc1` [ISONIAZID], the MIC [1] was over 933 µM and the MIC [2] was 2.92 µM.
Work on `CCCCOC(=O)c1ccc2c(c1)[n+]([O-])c(C(=O)c1ccccc1)c(C)[n+]2[O-]` yielded an MIC [1] of 5.37 µM, a selectivity ratio [3] of 10.2 and an MIC [2] of 1.95 µM. The CC50 [4] was 17.7 µM.
`CCOC(=O)c1ccc2c(c1)[n+]([O-])c(C(=O)c1cccs1)c(C(F)(F)F)[n+]2[O-]` gave an MIC [1] of 0.51 µM and an MIC [2] of 0.24 µM.
With `CC(C)OC(=O)c1ccc2c(c1)[n+]([O-])c(C(=O)c1cccs1)c(C(F)(F)F)[n+]2[O-]` the MIC [1] was 0.54 µM and the MIC [2] was 0.19 µM.
`CCCCOC(=O)c1ccc2c(c1)[n+]([O-])c(C(=O)OCc1ccccc1)c(C)[n+]2[O-]` gave an MIC [1] of 1.73 µM, a selectivity ratio [3] of 10.2 and an MIC [2] of 0.59 µM. The CC50 [4] was over 200 µM.
With `CO[C@H]1/C=C/O[C@@]2(C)Oc3c(C)c(O)c4c(O)c(c(/C=N/N5CCN(C)CC5)c(O)c4c3C2=O)NC(=O)/C(C)=C\C=C\[C@H](C)[C@H](O)[C@@H](C)[C@@H](O)[C@@H](C)[C@H](OC(C)=O)[C@@H]1C` [RIFAMPIN] the MIC [1] was 0.06 µM and the MIC [2] was 0.02 µM.
In the case of `CC(C)COC(=O)c1ccc2c(c1)[n+]([O-])c(C(=O)c1ccc3ccccc3c1)c(C(F)(F)F)[n+]2[O-]`, the MIC [1] was 2.33 µM and the MIC [2] was 1.38 µM.
For `CC(=O)c1c(C(F)(F)F)[n+]([O-])c2ccc(C(=O)OCC(C)C)cc2[n+]1[O-]`, the MIC [1] was 0.94 µM, the selectivity ratio [3] was 10.2 and the MIC [2] was 0.7 µM. The CC50 [4] was 25.4 µM.
Molecule `CCCCOC(=O)c1ccc2c(c1)[n+]([O-])c(C(=O)OC)c(C)[n+]2[O-]` has an MIC [1] of 5.24 µM, a selectivity ratio [3] of 10.2 and an MIC [2] of 0.87 µM. The CC50 [4] was 46.2 µM.
`CC(C)COC(=O)c1ccc2c(c1)[n+]([O-])c(C(=O)c1cccs1)c(C(F)(F)F)[n+]2[O-]` showed an MIC [1] of 0.77 µM, a selectivity ratio [3] of 10.2 and an MIC [2] of 0.55 µM. It also gave a CC50 [4] of 43.9 µM.
Work on `CC(C)COC(=O)c1ccc2c(c1)[n+]([O-])c(C(=O)c1ccco1)c(C(F)(F)F)[n+]2[O-]` yielded an MIC [1] of 1.65 µM, a selectivity ratio [3] of 10.2 and an MIC [2] of 0.68 µM. It also gave a CC50 [4] of 81.8 µM.
Molecule `CCCCOC(=O)c1ccc2c(c1)[n+]([O-])c(C(=O)c1cccs1)c(C(F)(F)F)[n+]2[O-]` has an MIC [1] of 0.86 µM and an MIC [2] of 0.57 µM.
For `CCCCOC(=O)c1ccc2c(c1)[n+]([O-])c(C(=O)Nc1ccc(C)cc1C)c(C)[n+]2[O-]`, the MIC [1] was over 118 µM and the MIC [2] was over 118 µM.
`CCCCOC(=O)c1ccc2c(c1)[n+]([O-])c(C(C)=O)c(C)[n+]2[O-]` showed an MIC [1] of 2.3 µM, a selectivity ratio [3] of 10.2 and an MIC [2] of 0.88 µM. The CC50 [4] was 58.4 µM.
In the case of `Cc1c(C(=O)c2ccccc2)[n+]([O-])c2cc(C(=O)OCC(C)C)ccc2[n+]1[O-]`, the MIC [1] was 2.68 µM, the selectivity ratio [3] was 10.2 and the MIC [2] was 0.95 µM. The CC50 [4] was 34.2 µM.
Work on `Cc1c(C(=O)Nc2ccccc2)[n+]([O-])c2cc(C(=O)OCC(C)C)ccc2[n+]1[O-]` yielded an MIC [1] of 2.73 µM, a selectivity ratio [3] of 10.2 and an MIC [2] of 2.56 µM. The CC50 [4] was over 200 µM.
For `Cc1ccc(NC(=O)c2c(C)[n+]([O-])c3cc(C(=O)OCC(C)C)ccc3[n+]2[O-])c(C)c1`, the MIC [1] was over 118 µM, the selectivity ratio [3] was 10.2 and the MIC [2] was over 118 µM. For the same molecule, the CC50 [4] was over 200 µM.
`Cc1c(C(=O)Nc2ccc(Cl)cc2)[n+]([O-])c2cc(C(=O)OCC(C)C)ccc2[n+]1[O-]` showed an MIC [1] of 1.86 µM and an MIC [2] of 1.63 µM.
In the case of `CCCCOC(=O)c1ccc2c(c1)[n+]([O-])c(C(=O)c1ccccc1)c(C(F)(F)F)[n+]2[O-]`, the MIC [1] was 0.88 µM, the selectivity ratio [3] was 10.2 and the MIC [2] was 0.53 µM. It also gave a CC50 [4] of 48.4 µM.
For `CC(=O)c1c(C)[n+]([O-])c2ccc(C(=O)OCC(C)C)cc2[n+]1[O-]`, the MIC [1] was 1.82 µM, the selectivity ratio [3] was 10.2 and the MIC [2] was 0.94 µM. For the same molecule, the CC50 [4] was 87.2 µM.
In the case of `CCCCOC(=O)c1ccc2c(c1)[n+]([O-])c(C(C)=O)c(C(F)(F)F)[n+]2[O-]`, the MIC [1] was 0.97 µM, the selectivity ratio [3] was 10.2 and the MIC [2] was 0.62 µM. The CC50 [4] was over 200 µM.
In the case of `CCCCOC(=O)c1ccc2c(c1)[n+]([O-])c(C(=O)Nc1ccccc1)c(-c1ccccc1)[n+]2[O-]`, the MIC [1] was 9.74 µM, the selectivity ratio [3] was 10.2 and the MIC [2] was 3.3 µM. It also gave a CC50 [4] of 44.1 µM.
`Cc1ccc(NC(=O)c2c(C)[n+]([O-])c3ccc(C(=O)OCC(C)C)cc3[n+]2[O-])c(C)c1` gave an MIC [1] of 12.3 µM, a selectivity ratio [3] of 10.2 and an MIC [2] of 19.7 µM. It also gave a CC50 [4] of over 200 µM.
`CCCCOC(=O)c1ccc2c(c1)[n+]([O-])c(C(=O)Nc1ccc(Cl)cc1)c(C)[n+]2[O-]` gave an MIC [1] of over 117 µM, a selectivity ratio [3] of 10.2 and an MIC [2] of over 117 µM. For the same molecule, the CC50 [4] was 50.3 µM.
In the case of `CCCCOC(=O)c1ccc2c(c1)[n+]([O-])c(C(=O)OCC)c(C(F)(F)F)[n+]2[O-]`, the MIC [1] was 0.87 µM, the selectivity ratio [3] was 10.2 and the MIC [2] was 0.57 µM. The CC50 [4] was over 200 µM.
Work on `CCCCOC(=O)c1ccc2c(c1)[n+]([O-])c(C(=O)c1ccc3ccccc3c1)c(C(F)(F)F)[n+]2[O-]` yielded an MIC [1] of 3.04 µM, a selectivity ratio [3] of 10.2 and an MIC [2] of 1.07 µM. It also gave a CC50 [4] of over 200 µM.
With `CCCCOC(=O)c1ccc2c(c1)[n+]([O-])c(C(=O)OC(C)(C)C)c(C)[n+]2[O-]` the MIC [1] was 128 µM, the selectivity ratio [3] was 10.2 and the MIC [2] was 14.7 µM. For the same molecule, the CC50 [4] was over 200 µM.
